The text below walks through data of ChEMBL document CHEMBL1152965, “Synthesis and in vitro antiplasmodial evaluation of 4-anilino-2-trichloromethylquinazolines” (Bioorg Med Chem, 2009).

Some results are limits rather than exact numbers.

The test system of one data set is K562. Nature of the data set: Cytotoxicity against human K562 cells after 72 hrs by flow cytometry. Type of data set: cell-based. The following applies: K562, 72 h. The procedure, abridged:
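Chemosensitive K562 subline, late log phase, in phenol-red-free RPMI with 10% serum. Compound range added in duplicate (DMSO <0.5%). After 72 h at 37 °C, 6% CO₂, cells stained with propidium iodide and live cells in a 100 µL sample counted by flow cytometry. IC50 from non-linear regression of dose-response curves, mean of three independent experiments.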
A general note: A flow cytometer gives signals particle by particle.

The subject of a further data set is HepG2. Nature of the data set: Cytotoxicity against human HepG2 cells after 72 hrs by MTT assay. It counts as cell-based. Particulars: HepG2, 72 h. Put shortly: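 HepG2 cells plated in RPMI with 10% FBS and grown 24 h, then exposed to a range of compound concentrations for 72 h at 37 °C, 6% CO₂. MTT (5 mg/mL stock) added for 2 h, formazan dissolved in DMSO and read at 570 nm against 630 nm. Viability expressed as percent of untreated control. CC50 taken from the dose-response curve.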
A general note: Tetrazolium dyes change colour on reduction, which living cells bring about.

Another data set relates to Plasmodium falciparum. As to the kind of experiment: Antimalarial activity as reduced parasitaemia after 48 hrs against chloroquine, pyrimethamine and proguanil-resistant Plasmodium falciparum W2 infected in type A+ human erythrocytes by flow cytometry. Type of data set: functional, organism-based. Particulars: W2, 48 h.
Data set [1] in a line: Selectivity index, ratio of IC50 for human K562 cells to IC50 for chloroquine, pyrimethamine and proguanil-resistant Plasmodium falciparum W2. Type of data set: toxicity, cell-based. The following applies: K562 cells (cytotoxicity) versus Plasmodium falciparum W2, read-out: Ratio IC50. Put shortly:
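SI = K562 IC50 / W2 IC50. Live cells counted by flow cytometry after propidium iodide stain. IC50 by non-linear regression, mean of three independent experiments.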

Data set [2] can be described thus: Selectivity index, ratio IC50 for human HepG2 cells to IC50 for chloroquine, pyrimethamine and proguanil-resistant Plasmodium falciparum W2. It counts as functional. The procedure, abridged:
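SI = HepG2 IC50 / W2 IC50. MTT 2 h, formazan dissolved in DMSO, absorbance 570 nm (ref 630 nm). Viability as % of untreated control, IC50 from dose-response curve.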

What is called IC50 is the concentration that gives 50% inhibition. Read a low IC50 as greater potency in that assay. As to `COc1cccc(Nc2nc(C(Cl)(Cl)Cl)nc3ccccc23)c1`, the IC50 was 9 µM with K562, 0.5 µM in the data set on HepG2 and 4 µM in the data set with Plasmodium falciparum. The selectivity ratio in data set [1] worked out at 2.3. For the same molecule, the “Ratio IC50” value in data set [2] came out at 0.1.
In the same order, the values of `Clc1cccc(Nc2nc(C(Cl)(Cl)Cl)nc3ccccc23)c1Cl` are > 60 µM, > 100 µM, 14 µM, > 4.3 and 7.1.
For the molecule `Clc1ccccc1Nc1nc(C(Cl)(Cl)Cl)nc2ccccc12`, the values for the IC50 in the data set on K562, in the data set on HepG2 and in the data set with Plasmodium falciparum were > 50 µM, 25 µM and 4.6 µM, respectively. The selectivity ratio in data set [1] was > 10.9. Besides, the “Ratio IC50” value in data set [2] is on record as 5.5.
On to `Clc1ccc(Cl)c(Nc2nc(C(Cl)(Cl)Cl)nc3ccccc23)c1`, for which the figures for the IC50 in the data set on K562, in the data set with HepG2 and with Plasmodium falciparum were > 8 µM, 30 µM and 1.7 µM, respectively. Besides, the selectivity ratio in data set [1] was > 4.7. For the same molecule, the “Ratio IC50” value in data set [2] is on record as 17.6.
In the same order, the values of `FC(F)(F)c1ccccc1Nc1nc(C(Cl)(Cl)Cl)nc2ccccc12` are 30 µM, 10 µM, 7.4 µM, 4.1 and 1.4.
In the same order, the values of `Clc1ccc(Nc2nc(C(Cl)(Cl)Cl)nc3ccccc23)cc1Cl` are 9 µM, 8 µM, 5 µM, 1.8 and 1.6.
Consider `COc1ccccc1Nc1nc(C(Cl)(Cl)Cl)nc2ccccc12`, for which the IC50 is 60 µM with K562, 60 µM in the data set on HepG2 and 6 µM in the data set on Plasmodium falciparum. Further, in data set [1], the selectivity ratio came to 10. Moreover, in data set [2], the “Ratio IC50” value was determined as 10.
As for `CN1CCN(c2nc(C(Cl)(Cl)Cl)nc3ccccc23)CC1`, the IC50 in the data set with K562 was 65 µM; in the data set on HepG2, 75 µM; in the data set with Plasmodium falciparum, 5.6 µM. The selectivity ratio in data set [1] came out at 11.6. For the same molecule, the “Ratio IC50” value in data set [2] is 13.4.
The corresponding values for `ClC(Cl)(Cl)c1nc(Nc2ccccc2)c2ccccc2n1` are > 50 µM, > 50 µM, 11 µM, > 4.5 and >4.5.
The corresponding values for `ClC(Cl)(Cl)c1nc(NCc2ccccc2)c2ccccc2n1` are > 50 µM, 13 µM, 6.9 µM, > 7.2 and 1.9.
Turning to `ClC(Cl)(Cl)c1nc(Nc2ccccc2Br)c2ccccc2n1`, the IC50 with K562 was > 30 µM; in the data set on HepG2, > 50 µM; in the data set with Plasmodium falciparum, 3 µM. In addition, the selectivity ratio in data set [1] is > 10. For the same molecule, the “Ratio IC50” value in data set [2] is listed as >16.7.
The corresponding values for `Cc1ccccc1Nc1nc(C(Cl)(Cl)Cl)nc2ccccc12` are 11 µM, 24 µM, 7 µM, 1.6 and 3.4.
The corresponding values for `Fc1ccc(Nc2nc(C(Cl)(Cl)Cl)nc3ccccc23)cc1` are > 125 µM, > 50 µM, 5.4 µM, > 23.1 and >9.3.
In the same order, the values of `O=[N+]([O-])c1cccc(Nc2nc(C(Cl)(Cl)Cl)nc3ccccc23)c1` are 5 µM, 10 µM, 3 µM, 1.7 and 3.3.
In the case of `COc1ccc(Nc2nc(C(Cl)(Cl)Cl)nc3ccccc23)cc1`, the IC50 in the data set on K562 stood at 8 µM; in the data set on HepG2, 7 µM; with Plasmodium falciparum, 6 µM. Moreover, in data set [1], the selectivity ratio was 1.3. Further, the “Ratio IC50” value in data set [2] is given as 1.2.
The corresponding values for `Clc1cc(Cl)cc(Nc2nc(C(Cl)(Cl)Cl)nc3ccccc23)c1` are 9 µM, 10 µM, 4 µM, 2.2 and 2.5.
The corresponding values for `ClC(Cl)(Cl)c1nc(N2CCCC2)c2ccccc2n1` are > 125 µM, > 250 µM, 41.5 µM, > 3 and >6.
The corresponding values for `Fc1cccc(Nc2nc(C(Cl)(Cl)Cl)nc3ccccc23)c1` are 15 µM, 16 µM, 4 µM, 3.8 and 1.
As to `CCCCNc1nc(C(Cl)(Cl)Cl)nc2ccccc12`, the IC50 was > 50 µM in the data set with K562, 16 µM in the data set on HepG2 and 14.3 µM in the data set with Plasmodium falciparum. Besides, in data set [1], the selectivity ratio is > 3.5. Moreover, the “Ratio IC50” value in data set [2] came to 1.1.
The corresponding values for `Clc1ccc(Nc2nc(C(Cl)(Cl)Cl)nc3ccccc23)cc1` are 14 µM, 9 µM, 3 µM, 4.7 and 3.
The corresponding values for `ClC(Cl)(Cl)c1nc(Nc2ccc(Br)cc2)c2ccccc2n1` are 15 µM, 10 µM, 1.5 µM, 10 and 5.7.
The corresponding values for `Cc1cccc(Nc2nc(C(Cl)(Cl)Cl)nc3ccccc23)c1` are 9 µM, 12 µM, 2.3 µM, 3.9 and 5.2.
Consider `ClC(Cl)(Cl)c1nc(N2CCOCC2)c2ccccc2n1`, for which the IC50 with K562 was > 125 µM; with HepG2, 63 µM; in the data set on Plasmodium falciparum, 14.9 µM. Besides, the selectivity ratio in data set [1] was > 8.4. For the same molecule, the “Ratio IC50” value in data set [2] was >2.
In the same order, the values of `O=[N+]([O-])c1ccc(Nc2nc(C(Cl)(Cl)Cl)nc3ccccc23)cc1` are 5 µM, 6 µM, 2.8 µM, 1.8 and 2.1.
The corresponding values for `Clc1cccc(Cl)c1Nc1nc(C(Cl)(Cl)Cl)nc2ccccc12` are 10 µM, 23 µM, 21.9 µM, 0.5 and 1.1.
The corresponding values for `Fc1ccccc1Nc1nc(C(Cl)(Cl)Cl)nc2ccccc12` are 30 µM, 10 µM, 9 µM, 3.3 and 1.1.
Regarding `ClC(Cl)(Cl)c1nc(NC2CCCCCC2)c2ccccc2n1`, the IC50 was > 50 µM in the data set on K562, 19 µM in the data set with HepG2 and 5.1 µM with Plasmodium falciparum. The selectivity ratio in data set [1] is > 9.8. In data set [2], the “Ratio IC50” value is 3.7.
Take `ClC(Cl)(Cl)c1nc(Nc2cccc3ccccc23)c2ccccc2n1`: the IC50 with K562 is 5 µM; in the data set with HepG2 it was 15 µM; in the data set on Plasmodium falciparum, 6 µM. Moreover, the selectivity ratio in data set [1] amounted to 0.8. For the same molecule, in data set [2], the “Ratio IC50” value is recorded as 2.5.
As to `FC(F)(F)Oc1ccc(Nc2nc(C(Cl)(Cl)Cl)nc3ccccc23)cc1`, the results for the IC50 with K562, in the data set with HepG2 and in the data set on Plasmodium falciparum were 6 µM, 6 µM and 2.9 µM, respectively. Besides, the selectivity ratio in data set [1] amounted to 2.1. The “Ratio IC50” value in data set [2] stood at 2.1.
As for `O=[N+]([O-])c1ccccc1Nc1nc(C(Cl)(Cl)Cl)nc2ccccc12`, the IC50 in the data set with K562 was > 60 µM; with HepG2 it was > 100 µM; in the data set with Plasmodium falciparum, 3 µM. Also, the selectivity ratio in data set [1] is > 20. Moreover, the “Ratio IC50” value in data set [2] was >33.3.
In the same order, the values of `FC(F)(F)c1cc(Nc2nc(C(Cl)(Cl)Cl)nc3ccccc23)cc(C(F)(F)F)c1` are 10 µM, 3 µM, 3 µM, 3.3 and 1.
Regarding `Cc1ccc(Nc2nc(C(Cl)(Cl)Cl)nc3ccccc23)cc1`, the IC50 in the data set with K562 was 6 µM; in the data set with HepG2, 8 µM; in the data set on Plasmodium falciparum it was 2.4 µM. Also, the selectivity ratio in data set [1] worked out at 2.5. For the same molecule, the “Ratio IC50” value in data set [2] is on record as 3.3.
In the same order, the values of `FC(F)(F)c1ccc(Nc2nc(C(Cl)(Cl)Cl)nc3ccccc23)cc1` are 4 µM, 6 µM, 1.6 µM, 2.5 and 3.8.
Molecule `CCN(CC)CCCC(C)Nc1ccnc2cc(Cl)ccc12` (stereo not drawn) [CHLOROQUINE] yielded an IC50 in the data set on K562 of 32 µM.
Consider `COc1cccc2c1C(=O)c1c(O)c3c(c(O)c1C2=O)C[C@@](O)(C(=O)CO)C[C@@H]3O[C@H]1C[C@H](N)[C@H](O)[C@H](C)O1` [DOXORUBICIN], for which the IC50 in the data set on K562 was found to be 0.06 µM; in the data set on HepG2, 0.2 µM.
